Source: ChEMBL document CHEMBL5678799 (Biochem J, 2009)
Calls of active or inactive are those of the source. The calls are words filed in the database; no cut-off is given here.

What was measured:
[1] = molecular target: Serine/threonine-protein kinase PAK 6 (Homo sapiens) (UniProt Q9NQU5); assay: Inhibition of recombinant human N-terminal GST-tagged PAK6 (2 to 681 residues) expressed in Escherichia coli assessed as remaining activity at 1 uM using RRRLSFAEPG as substrate incubated for 30 mins in presence of [gamma-33P]ATP by filter binding method relative to control
Outline: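 Panel assays were run for 30 min at 21 °C, within the linear range for time and enzyme. […] Results are percent activity remaining relative to compound-free control, averaged from triplicate ± S.D.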

[2] = molecular target: Tyrosine-protein kinase Yes (Homo sapiens) (UniProt P07947); assay: Inhibition of recombinant human N-terminal His6-tagged YES1 (1 to 543 residues) expressed in baculovirus infected Sf21 cells assessed as remaining activity at 1 uM using Poly(Glu,Tyr) as substrate incubated for 30 mins in presence of [gamma-33P]ATP by filter binding assay relative to control
Outline: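 Radiometric panel assay run robotically at 21 °C for 30 min, linear in time and enzyme. […] Activity is expressed as percentage of the compound-omitted control, averaged from triplicates ± S.D.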

[3] = molecular target: mTORC1 (Homo sapiens) (UniProt P42345+Q8N122+Q9BVC4); settings: HEK293, dose 300.0 nM, time 30.0 min
[4] = molecular target: Serine/threonine-protein kinase Nek2 (Homo sapiens) (UniProt P51955); assay: Inhibition of recombinant human N-terminal His6-tagged NEK2A (1 to 445 residues) expressed in baculovirus infected Sf21 cells assessed as remaining activity at 10 uM using RFRRSRRMI as substrate incubated for 30 mins in presence of [gamma-33P]ATP by filter binding method relative to control
[5] = molecular target: Dual specificity mitogen-activated protein kinase kinase 1 (Homo sapiens) (UniProt Q02750); assay: Inhibition of recombinant human MKK1 (2 to 393 residues) expressed in Escherichia coli assessed as remaining activity at 10 uM using MBP as substrate incubated for 30 mins in presence of [gamma-33P]ATP by filter binding method relative to control
Outline: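 Kinase panel run robotically at 21 °C for 30 min, linear in time and enzyme. […] Compound tested at 1 or 10 µM. Activity given as percentage of incubations without compound, mean of triplicates ± S.D.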

[6] = molecular target: Tyrosine-protein kinase CSK (Homo sapiens) (UniProt P41240); assay: Inhibition of recombinant human N-terminal GST-tagged CSK (1 to 450 residues) expressed in Escherichia coli assessed as remaining activity at 1 uM Cdc2 peptide as substrate incubated for 30 mins in presence of [gamma-33P]ATP by filter binding method relative to control
Outline: (§1)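 Incubations ran robotically for 30 min at room temperature (21 °C) under linear conditions. Results are percent activity remaining versus controls without compound, as the mean of triplicates ± S.D.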

[7] = molecular target: Serine/threonine-protein kinase Chk1 (Homo sapiens) (UniProt O14757); assay: Inhibition of recombinant human N-terminal GST-tagged CHK1 (1 to 476 residues) expressed in baculovirus infected Sf21 cells assessed as remaining activity at 1 uM using CHKtide as substrate incubated for 30 mins in presence of [gamma-33P]ATP by filter binding method relative to control
Outline: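 Robotic radiometric panel assay, 30 min at room temperature (21 °C), with 10 mM magnesium acetate. […] Compound at 1 or 10 µM. Residual activity expressed relative to compound-free control; triplicate average ± S.D.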

[8] = test system: HEK293; assay: Inhibition of PI3K in IGF1-stimulated HEK293 cells assessed as reduction in IGF1-stimulated PtdIns(3,4,5)P3 production at 1 uM pre incubated for 30 mins followed by IGF1-stimulation for 10 mins; format: cell-based; settings: Homo sapiens
[9] = molecular target: Mitogen-activated protein kinase 14 (Homo sapiens) (UniProt Q16539); assay: Inhibition of recombinant human N-terminal GST-tagged P38alpha (1 to 360 residues) expressed in Escherichia coli assessed as remaining activity at 1 uM using MBP as substrate incubated for 30 mins in presence of [gamma-33P]ATP by filter binding method relative to control
Outline: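 Incubation was 30 min at room temperature (21 °C) under conditions linear with time and enzyme amount. Activity is reported as percent of control lacking compound, triplicate mean ± S.D.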

[10] = molecular target: Inhibitor of nuclear factor kappa-B kinase subunit beta (Homo sapiens) (UniProt O14920); assay: (§2) Inhibition of recombinant human N-terminal His6-tagged IKKbeta (1 to 736 residues) expressed in baculovirus infected Sf21 cells assessed as remaining activity at 1 uM using LDDRHDSGLDSMKDEEY as substrate incubated for 30 mins in presence of [gamma-33P]ATP by filter binding method relative to control
Outline: (§3)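 Profiling-centre panel assay performed robotically at 21 °C for 30 min, linear with time and enzyme. […] Values are percent of compound-free control activity, the mean of triplicates ± S.D.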

[11] = molecular target: Serine/threonine-protein kinase pim-1 (Homo sapiens) (UniProt P11309); assay: Inhibition of recombinant human N-terminal His6-tagged PIM1 (2 to 313 residues) expressed in baculovirus infected Sf21 cells assessed as remaining activity at 10 uM using RSRHSSYPAGT as substrate incubated for 30 mins in presence of [gamma-33P]ATP by filter binding method relative to control; outline: as §1
[12] = molecular target: Dual specificity tyrosine-phosphorylation-regulated kinase 2 (Homo sapiens) (UniProt Q92630); assay: Inhibition of recombinant human N-terminal GST-tagged DYRK2 (3 to 528 residues) expressed in Escherichia coli assessed as remaining activity at 10 uM using KKISGRLSPIMTEQ as substrate incubated for 30 mins in presence of [gamma-33P]ATP by filter binding method relative to control
Outline: (§4)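 Run robotically for 30 min at 21 °C under linear conditions. Compound at 1 or 10 µM. Percentage activity remaining versus control without compound, triplicate mean ± S.D.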

[13] = molecular target: Serine/threonine-protein kinase Nek6 (Homo sapiens) (UniProt Q9HC98); assay: Inhibition of recombinant human His6-tagged NEK6 (8 to 313 residues) expressed in baculovirus infected Sf21 cells assessed as remaining activity at 10 uM using FLAKSFGSPNRAYKK as substrate incubated for 30 mins in presence of [gamma-33P]ATP by filter binding method relative to control; outline: as §4
[14] = test system: MEF; assay: Inhibition of mTORC2 in serum starved sin1 knockout MEF cells assessed as reduction IGF1-stimulated AKT phosphorylation at Thr308 residue at 100 to 1000 nM incubated for 20 mins by immunoblot analysis; format: cell-based; settings: Mus musculus, dose 100-1000 nM
Outline: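 Serum withdrawn 16 h. Inhibitor or vehicle given 30 min before stimulation with 50 ng/ml IGF-1 for 20 min. Lysed in Tris lysis buffer and immunoblotted for Akt Thr308 phosphorylation with ECL detection. Applies to HEK-293 and to wild-type, Rictor, Sin1 or mLST8 knockout MEFs. Three independent experiments.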

[15] = molecular target: Inhibitor of nuclear factor kappa-B kinase subunit beta (Homo sapiens) (UniProt O14920); assay: as §2, with “at 10” for “at 1”; outline: as §3

Compound: COc1ccc(-c2ccc3c(N4CCOCC4)nc(N4C[C@@H](C)O[C@@H](C)C4)nc3n2)cc1CO [Ku-0063794]
- Activity [1]: 75%
- Activity [2]: 94%
- inhibition [3]: 90%
- Activity [4]: 86%
- Activity [5]: 43%
- Activity [6]: 90%
- Activity [7]: 87%
- inhibition [8]: inactive
- Activity [9]: 101%
- Activity [10]: 104%
- Activity [11]: 98%
- Activity [12]: 96%
- Activity [13]: 83%
- inhibition [14]: Active
- Activity [15]: 89%
